The list is not random: actives were taken first. Their share in the collection is about 3.5%.
RGS4 inh: human RGS4 inhibition. P49798. HEK293 M3R/RGS4 inducible, Fluo-4 calcium flux; stronger effect = higher value; triggered by carbachol at its EC20. B-score at 10 µM. 310,000 compounds, 0.45% hits. AID 463165;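 active = B-score, a plate-corrected calcium signal, over three deviations above library mean, with baseline fluorescence within five deviations of library mean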;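 also: RGS4 expression induced by doxycycline in cells with stable M3 receptor; B-score is computed from the integrated fluorescence ratio over baseline after carbachol; higher B-score means a larger calcium signal and so more RGS4 inhibition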
Target sequence (P49798 whole entry, looked up): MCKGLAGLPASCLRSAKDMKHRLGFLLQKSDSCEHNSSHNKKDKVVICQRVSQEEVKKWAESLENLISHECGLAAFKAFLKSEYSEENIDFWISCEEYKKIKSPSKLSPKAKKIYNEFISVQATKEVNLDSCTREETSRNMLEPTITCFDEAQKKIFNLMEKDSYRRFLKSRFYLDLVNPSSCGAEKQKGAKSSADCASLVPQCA
MrgX1 agonist: activates human MrgX1 receptor signaling | Q96LB2 | MrgX1-HEK293 cells, Fluo-4 calcium fluorescence, agonist mode; stronger effect = higher value | B-score at 10 µM | 310,000 compounds, 0.44% hits;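 active = calcium response B-score plate-corrected fluorescence ratio at least 3 library SD, with starting fluorescence B-score inside 5 SD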
Target sequence (Q96LB2 whole entry, looked up): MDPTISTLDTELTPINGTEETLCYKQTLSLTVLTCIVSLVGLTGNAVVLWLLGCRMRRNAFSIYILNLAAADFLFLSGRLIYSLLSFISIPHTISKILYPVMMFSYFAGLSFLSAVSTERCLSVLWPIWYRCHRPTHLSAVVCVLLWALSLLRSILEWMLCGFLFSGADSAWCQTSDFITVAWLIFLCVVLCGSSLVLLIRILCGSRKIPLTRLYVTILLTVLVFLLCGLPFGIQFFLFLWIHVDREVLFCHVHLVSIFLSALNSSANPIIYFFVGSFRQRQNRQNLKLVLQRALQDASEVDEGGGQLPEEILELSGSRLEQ
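Test system: HEK293 cells stably expressing human MrgX1 receptor; Input: fifteen thousand cells per well; Dosing: compound delivered in addition one of three; Schedule: overnight seeding, then 1 h dark dye loading; Technique: Fluo-4 NW calcium fluorescence; Measure: B-scored fluorescence response ratio; Controls: positive and negative controls per plate.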
MrgX1 PAM: human MrgX1 positive allosteric modulation, primary screen; Q96LB2; MrgX1-HEK293, Fluo-4 calcium flux, FDSS; stronger effect = higher value; B-score at 10 µM; 310,000 compounds, 0.63% hits; AID 588675;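 active = plate-corrected calcium response at least 3 library SD above typical, normal starting fluorescence, not activating the receptor alone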;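 also: compound read alongside a low EC10 to EC30 dose of BAM8-22 agonist; peak minus trough fluorescence over baseline measured at the second addition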
RGS4 pot: potentiators or activators of RGS4 | HEK293 M3R/inducible RGS4, carbachol calcium flux Fluo4; stronger effect = lower value | B-score at 10 µM | 310,000 compounds, 0.92% hits;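 active = B-score of the integrated calcium signal more than 4 SD below the library mean, with starting fluorescence not abnormally high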;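 also: negative B-score means reduced calcium response which marks RGS4 activation or potentiation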
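Reagent: ECmax carbachol challenge; Test system: M3R-expressing HEK293 line, RGS4 induced by doxycycline; Schedule: overnight RGS4 induction, 30 min dye load 37 °C, 20 min compound RT; Detection: calcium dye Fluo4 fluorescence; Read-out: Agonist-evoked peak-minus-minimum fluorescence over baseline, integrated ratio, B score.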
MrgX1 antag: antagonists of human MrgX1 receptor | 310,000 compounds, 1.3% hits | MRGX1-HEK293 calcium flux, Fluo-4, BAM8-22 antagonism; stronger effect = lower value | Q96LB2 | B-score at 10 µM;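 active = calcium-response B-score plate-corrected more than 3 library SD below zero, starting fluorescence within 5 deviations, no agonist response on first addition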;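 also: peak minus trough fluorescence over baseline after final BAM8-22 challenge near maximal dose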
MrgX1 ant reconf: human MrgX1 receptor antagonism, re-confirmation screen | shares compounds with MrgX1 antag | 2,300 compounds, 19% hits | MrgX1-HEK293, BAM8-22 calcium flux, Fluo-4; stronger effect = lower value | remaining BAM8-22 calcium response % of control (stronger effect = lower value), % at 10 µM;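 active = remaining agonist calcium response no higher than 100% minus 3 SD of agonist-only control wells, with starting fluorescence near control levels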;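 also: agonist BAM8-22 given at a near maximal EC90 to ECmax level; peak minus minimum fluorescence divided by baseline after agonist addition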
HEK293 Ca flux: counter-screen for MrgX1 antagonists: effect in parental HEK293 cells; fluorescence ratio F(max-min)/F0 at 10 µM; Fluo-4 calcium fluorescence, FDSS; shares compounds with MrgX1 antag; 4,000 compounds, 2% hits;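 active = duplicate-averaged calcium fluorescence ratio at least three times the standard deviation of buffer wells, a nonspecific response in parental cells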
HEK293 Ca counter: MrgX1 allosteric activator counter-screen hit in parental HEK293 cells; fluorescence ratio F(max-min)/F0 at 10 µM; parental HEK293 calcium flux, Fluo-4 fluorescence ratio; stronger effect = higher value; shares compounds with MrgX1 antag; 4,000 compounds, 0.4% hits;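 active = calcium fluorescence ratio, averaged over duplicates, at least 3 SD of the buffer-well ratio, meaning a nonspecific response in receptor-free cells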;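 also: untransfected parental HEK293 lacking MrgX1 used as counterscreen for MrgX1 allosteric activators; fluorescence change taken during the second addition on a kinetic imager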
HEK293 Ca cntr2: counter-screen for MrgX1 activators: effect in parental HEK293 cells; shares compounds with MrgX1 antag; Fluo-4 calcium fluorescence (FDSS); stronger effect = higher value; 4,000 compounds, 8.7% hits; fluorescence ratio F(max-min)/F0 at 10 µM;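 active = calcium fluorescence ratio at least three times the spread of buffer wells, meaning a non-specific response in parental cells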
The depositor's hits bear a star; i = inactive; x = not tested or not shown.

SMILES	RGS4 inh	MrgX1 agonist	MrgX1 PAM	RGS4 pot	MrgX1 antag	MrgX1 ant reconf	HEK293 Ca flux	HEK293 Ca counter	HEK293 Ca cntr2
Cc1nc2cc3sc(C)nc3cc2s1	i	i	i	i	i	x	x	x	x
CCc1sc(NC(C)=O)nc1-c1ccccc1	i	i	i	i	i	x	x	x	x
Cc1n[nH]c(C)c1CCc1nc2c3ccccc3nc(SCC(=O)Nc3ccccc3F)n2n1	i	i	i	i	-7*	i	i	i	i
COc1ccccc1NS(=O)(=O)c1ccc(-c2cnc(C3CC3)o2)cc1	i	i	i	i	-5.2*	i	i	i	i
COc1ccc(C2CC(=O)c3cnn(-c4nc(C)cc(C)n4)c3C2)cc1 (stereo not drawn)	i	i	i	i	i	x	x	x	x
Cc1cccc(CC(=O)N2CCCC2)c1	i	i	i	i	i	x	x	x	x
CC(=O)c1ccc(NC(=O)Nc2ccncc2)cc1	i	i	i	i	-6.8*	82%*	i	i	i
CCS(=O)(=O)N1CCC(C(=O)NCc2ccc(OC)cc2)CC1	i	i	i	i	-6.3*	i	i	i	i
Nc1c(C(=O)c2ccccc2)oc2ccccc12	i	i	i	i	i	x	x	x	x
CC(C)c1ccc(OCC(=O)NC(C)c2ccccc2)cc1 (stereo not drawn)	i	i	i	i	i	x	x	x	x
Cc1[nH]c2ccc(C(=O)OC(C)C(=O)NC3(C#N)CCCCC3)cc2c1C (stereo not drawn)	i	i	i	i	-6*	i	i	i	i
COC(=O)C(Cc1c[nH]c2ccccc12)N1CCS(=O)(=O)CC1 (stereo not drawn)	i	i	i	i	-5.7*	i	i	i	i
COc1cccc(NC(=O)C2CCCN2C(=O)Nc2cccc(F)c2)c1 (stereo not drawn)	i	i	i	i	-4.9*	i	i	i	i
O=C(CN1C2CCC1CC(NC(=O)NC1CCCCC1)C2)NC1CC1 (stereo not drawn)	i	i	i	i	-5.5*	i	i	i	i
Cc1cc(NC(=O)c2ccc(N3C(=O)CCC3=O)cc2)no1	i	i	i	i	-5.3*	i	i	i	i
CCOC(=O)C1=C(C)N(C)C(C)=C(C(=O)OCC)C1c1ccccn1	i	i	i	i	-7.2*	i	i	i	i
Cc1ccc(-n2ccnc(SCC(=O)NCCc3ccccc3)c2=O)cc1F	i	i	i	i	-4.6*	i	i	i	i
Nc1nc(Cl)nc(N(c2ccccc2)c2ccccc2)n1	i	i	i	i	i	x	x	x	x
O=C(CCN1CCN(C/C=C/c2ccccc2)CC1)Nc1ccccc1	i	i	i	i	i	x	x	x	x
COc1ccccc1-c1nnc(SCc2nc3ccccc3s2)n1C	i	i	i	i	-5.8*	i	i	i	i
CCOC(=O)C1CCCN(S(=O)(=O)c2cc3[nH]c(=O)c(=O)[nH]c3cc2C)C1 (stereo not drawn)	i	i	i	i	i	x	x	x	x
N#Cc1cc2c(=O)n3ccccc3nc2n(Cc2ccco2)c1=NC(=O)c1ccco1	i	i	i	i	-4.8*	83%*	i	i	i
COc1ccc(/C=C2\CCCC(C(=O)C(F)(F)F)=C2O)cc1	i	i	i	i	i	x	x	x	x
CCCN1C2CCCC1CC(NC(=S)Nc1cc(C)cc(C)c1)C2 (stereo not drawn)	i	i	i	i	-6*	i	i	i	i
Cc1cccc(N2CCN(C(=O)c3ccc(N4CCCC4=O)cc3)CC2C)c1 (stereo not drawn)	i	i	i	i	-4.9*	i	i	i	i
SMILES	RGS4 inh	MrgX1 agonist	MrgX1 PAM	RGS4 pot	MrgX1 antag	MrgX1 ant reconf	HEK293 Ca flux	HEK293 Ca counter	HEK293 Ca cntr2
Cc1ccc(-c2noc(C3CCN(C(=O)Nc4ccc(C#N)cc4)CC3)n2)o1	i	i	i	i	-4.6*	76%*	i	i	i
CCc1noc(C)c1C(=O)N1CCCC1	i	i	i	i	-4.7*	78%*	i	i	i
O=C1O/C(=C\c2ccccc2)c2ccccc21	i	i	i	i	i	x	x	x	x
O=C(NC1CCCC1)c1ccc2c(c1)N(Cc1ccc(F)cc1)CCS2	i	i	i	i	i	x	x	x	x
CC1C[C@@]2(NC(=O)NC2=O)C(C)CN1C (stereo partly drawn)	i	i	i	i	-5.5*	i	i	i	i
O=C(O)Cn1cc(/C=C/[N+](=O)[O-])c2ccccc21	i	i	i	i	i	x	x	x	x
CCCCN1CC[C@H]2C=CC[C@@H](C(=O)NCCc3ccccc3)[C@H]2C1=O	i	i	i	i	-6.1*	i	i	i	i
COc1cccc(NC(=O)C(OC(=O)c2cnc(C)cn2)c2ccccc2)c1 (stereo not drawn)	i	i	i	i	-6.2*	i	i	i	i
COc1ccc(Br)cc1S(=O)(=O)N1CCCc2ccccc21	i	i	i	i	i	x	x	x	x
COC(=O)c1ccc(NC(=O)Cn2nc(C(=O)Nc3ccc(C)cc3)ccc2=O)cc1	i	i	i	i	i	x	x	x	x
COc1ccc(N2CCN(C(=O)CNC(=O)c3cccc(Br)c3)CC2)cc1	i	i	i	i	i	x	x	x	x
CCCc1cc(=O)[nH]c(SCCN2C(=O)c3ccccc3C2=O)n1	i	i	i	i	-5.3*	i	i	i	i
N#Cc1ccc(OS(=O)(=O)c2ccc(-c3ccon3)s2)cc1	i	i	i	i	-4.7*	i	i	i	i
COCCNC(=S)N(CCN(C)C)Cc1cc2cc3c(cc2[nH]c1=O)OCO3	i	i	i	i	i	x	x	x	x
CC1Oc2ccccc2N(Cc2ccc(F)cc2)C1=O (stereo not drawn)	i	i	i	i	i	x	x	x	x

Screens deposited in PubChem by Johns Hopkins Ion Channel Center.
